This note sets out measurements from ChEMBL document CHEMBL6083235, “Synthesis, evaluation and mechanistic insights of novel IMPDH inhibitors targeting ESKAPEE bacteria” (Eur J Med Chem, 2024).

Data set [1] relates to Escherichia coli. Kind of data set: Inhibition of Escherichia coli IMPDH delta Bateman domain extracted form Escherichia coli BL21 (DE3)pDIA17 assessed as formation of NADH at 50 uM relative to control. In a few lines:
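Bateman-domain-deleted IMPDH (E. coli or P. aeruginosa), His-tagged, made in E. coli BL21(DE3)/pDIA17. NADH formation at 340 nm, 30 °C, 0.2 mM IMP, 0.4 mM NAD⁺, 0.2 mM MgATP, 2 mM MgCl₂. Buffer: ec Tris-HCl 50 mM pH 9, KCl 100 mM; pa Tris-HCl 50 mM pH 8, KCl 100 mM. Compound 50 μM; % inhibition relative to uninhibited enzyme.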

Data set [2] deals with T1, Inosine-5'-monophosphate dehydrogenase (Escherichia coli K-12) (UniProt P0ADG7).
T1 sequence (whole entry): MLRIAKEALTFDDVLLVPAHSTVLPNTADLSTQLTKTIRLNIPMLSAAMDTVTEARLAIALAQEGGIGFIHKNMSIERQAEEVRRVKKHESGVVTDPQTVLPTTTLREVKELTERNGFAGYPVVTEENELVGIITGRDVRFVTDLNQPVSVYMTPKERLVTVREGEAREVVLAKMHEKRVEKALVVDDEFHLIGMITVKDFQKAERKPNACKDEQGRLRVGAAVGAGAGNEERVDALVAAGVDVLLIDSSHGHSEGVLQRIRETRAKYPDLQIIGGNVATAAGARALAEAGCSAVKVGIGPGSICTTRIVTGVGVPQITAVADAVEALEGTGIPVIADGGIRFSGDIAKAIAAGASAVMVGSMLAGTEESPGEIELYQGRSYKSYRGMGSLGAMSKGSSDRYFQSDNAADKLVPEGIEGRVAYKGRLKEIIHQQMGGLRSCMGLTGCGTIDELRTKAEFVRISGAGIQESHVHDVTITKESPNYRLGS
Kind of data set: Inhibition of Escherichia coli IMPDH extracted form Escherichia coli BL21 (DE3)pDIA17 assessed as formation of NADH at 50 uM relative to control. In a few lines:
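His-tagged wild-type IMPDH (E. coli, P. aeruginosa or S. aureus) made in E. coli BL21(DE3)/pDIA17, purified by metal-affinity then gel filtration. NADH formation followed at 340 nm, 30 °C, with 0.2 mM IMP, 0.4 mM NAD⁺, 0.2 mM MgATP, 2 mM MgCl₂. Buffers: pa Tris-HCl 50 mM pH 8; ec Tris-HCl 50 mM pH 8, KCl 50 mM; sa Na₂CO₃ 50 mM pH 9.2, KCl 20 mM. Compound at 50 μM; % inhibition vs compound-free activity.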

A short description of data set [3]: Inhibition of Escherichia coli IMPDH delta Bateman domain extracted form Escherichia coli BL21 (DE3)pDIA17 assessed as formation of NADH. As to conditions: read-out: I50. In a few lines:
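Bateman-domain-deleted IMPDH (E. coli or P. aeruginosa) from E. coli BL21(DE3)/pDIA17; NADH at 340 nm, 30 °C, 0.2 mM IMP, 0.4 mM NAD⁺, 0.2 mM MgATP, 2 mM MgCl₂; buffers as per variant (ec Tris-HCl pH 9/KCl 100 mM; pa Tris-HCl pH 8/KCl 100 mM). I50 by dose-response logistic fit, at least three experiments.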

The subject of data set [4] is Caco-2. As to the kind of experiment: Cytotoxicity against human Caco-2 cells assessed as cell viability at 1 uM measured after 72 hrs by Alamar blue assay. Type of data set: toxicity, cell-based. Conditions: caco-2, 72 h. In a few lines:
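Confluent Caco-2 monolayers (seeded 1.10⁵ cells/cm², 48 h growth; DMEM 25 mM glucose, 10 % FBS, NEAA, 37 °C, 5 % CO₂) exposed 72 h; vehicle 0.1 % DMSO, 0.2 % Triton X-100 as cytotoxic control. Rinsed with PBS, 5 % Alamar Blue in FBS-free medium 30 min at 37 °C; resorufin fluorescence (ex 530/em 570 nm) relative to DMSO. Mean ± SEM, three independent experiments.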

Data set [5] concerns the target T2, Inosine-5'-monophosphate dehydrogenase (Pseudomonas aeruginosa (strain ATCC 15692 / DSM 22644 / CIP 104116 / JCM14847 / LMG 12228 / 1C / PRS 101 / PAO1), UniProt Q9HXM5).
T2 sequence (Q9HXM5 whole entry): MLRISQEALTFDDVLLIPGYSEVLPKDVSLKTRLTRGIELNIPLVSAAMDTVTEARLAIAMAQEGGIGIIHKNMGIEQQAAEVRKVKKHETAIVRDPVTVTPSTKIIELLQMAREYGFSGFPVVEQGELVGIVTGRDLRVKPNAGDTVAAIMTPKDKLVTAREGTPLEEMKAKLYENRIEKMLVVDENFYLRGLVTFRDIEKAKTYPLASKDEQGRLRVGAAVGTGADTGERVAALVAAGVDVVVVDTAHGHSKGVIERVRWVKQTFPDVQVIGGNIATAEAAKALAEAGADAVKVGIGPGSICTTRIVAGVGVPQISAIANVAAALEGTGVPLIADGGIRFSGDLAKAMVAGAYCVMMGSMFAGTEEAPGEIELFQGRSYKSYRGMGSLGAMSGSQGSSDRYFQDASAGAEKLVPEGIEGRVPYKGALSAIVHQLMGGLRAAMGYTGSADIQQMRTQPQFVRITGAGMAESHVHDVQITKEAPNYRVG
As to the kind of experiment: Inhibition of Pseudomonas aeruginosa IMPDH extracted form Escherichia coli BL21 (DE3)pDIA17 assessed as formation of NADH. Conditions: read-out: I50.

Molecules are shown by their SMILES.

For the molecule `CC(C)(NC(=O)Nc1ccc(Cl)c([N+](=O)[O-])c1)c1cccc(-c2c[nH]cn2)c1`, the inhibition in data set [1] stood at 90%; in data set [2], 88%. Besides, the IC50 in data set [3] amounted to 4260 nM; in data set [5], 100 nM. Moreover, the Activity entry in data set [4] is reported as “Non-toxic”.

The inhibition is the change of the read-out against control, counted positive when it falls.
